ChEMBL document CHEMBL1130025, “Dihydro(alkylthio)(naphthylmethyl)oxopyrimidines: novel non-nucleoside reverse transcriptase inhibitors of the S-DABO series” (J Med Chem, 1997)

Legend:
MT4 [1] = test: Dose required to reduce the viability of mock-infected cells by 50%; type: functional; conditions: Homo sapiens
Procedure, shortened: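 Mock-infected MT-4 cells (1×10^4 per well) were exposed to compound dilutions in parallel with the antiviral assay. After 4 days at 37 °C, viability was measured by MTT. CC50 is the dose reducing viable cell number by 50%.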

[2] = test system: Human immunodeficiency virus type 1; test: Selectivity index is the ratio of CC50 to EC50; conditions: Human immunodeficiency virus 1
MT4 [3] = test: Dose required to achieve 50% protection of MT-4 cells from the HIV-1 induced cytopathogenicity in HIV-1 infected MT-4 cells; conditions: Homo sapiens
[4] = biological target: Human immunodeficiency virus type 1 reverse transcriptase (Human immunodeficiency virus 1, UniProt Q72547); test: Compound concentration required to inhibit the HIV-1 recombinant Reverse transcriptase (rRT) activity by 50%.
C8166 = test: Ability to inhibit HIV-2 multiplication in acutely infected C8166 cells; type: functional, cell-based; conditions: Homo sapiens
Procedure, shortened: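 C8166 cells (1×10^4 per well) in RPMI 1640 with 10% FCS were infected with 1000 CCID50 of HIV-2 ROD, alongside serial compound dilutions from DMSO stock. After 5 days at 37 °C, viable cells were counted by MTT. EC50 is the dose giving 50% protection from virus-induced cytopathicity. Data are means of three experiments.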

H9 = test: Ability to inhibit HIV-1 multiplication in chronically infected H9/IIIB cells; type: functional, cell-based; conditions: Homo sapiens
Procedure, shortened: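 Value taken as compound dose lowering infectious HIV-1 titer by 1 log in chronically infected H9/IIIB cells. Titer was read in C8166 cells by limiting dilution (1:2, 4 replica wells per dilution), with light-microscope scoring of cytopathicity after 4 days, expressed as CCID50/mL. Data are means of three separate experiments.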

MT4 [5] = test: (§1) Inhibitory activity against resistant HIV-1 strain MC639r was determined.; type: functional, cell-based; conditions: Homo sapiens
MT4 [6] = test: (§2) Inhibitory activity against resistant HIV-1 strain NevR was determined.; type: functional, cell-based; conditions: Homo sapiens
MT4 [7] = test: Inhibitory activity against resistant HIV-1 strain Nevr was determined; type: functional, cell-based; conditions: Homo sapiens
MT4 [8] = test: as §1; type: functional, Homo sapiens
MT4 [9] = test: as §2; type: functional, Homo sapiens

Row | Compound | CC50 (MT4 [1]) [µM] | Ratio [2] | EC50 (MT4 [3]) [µM] | other results
1 | CCC(C)Sc1nc(O)cc(COc2ccccc2)n1 (stereo not drawn) | > 300 | > 6 | 52 | –
2 | O=c1cc(Cc2cccc3ccccc23)nc(SC2CCCC2)[nH]1 | – | – | – | IC50 [4]: 48.7 µM
3 | Cc1c(O)nc(S)nc1CSc1ccccc1 | > 300 | – | > 300 | –
4 | CCC(CC)Sc1nc(O)cc(Cc2cccc3ccccc23)n1 | 200 | 50 | 4 | –
5 | Cc1c(O)nc(SC2CCCC2)nc1Cc1cccc2ccccc12 | > 300 | > 50 | 6 | EC50 (C8166): > 100 µM; EC50 (H9): > 100 µM; EC50 (MT4 [5]): 16.2 µM; EC50 (MT4 [6]): > 100 µM
6 | Cc1c(O)nc(SC2CCCCC2)nc1-c1ccccc1 | > 300 | – | > 300 | –
7 | CCCCCCCCCCCSc1nc(O)cc(Cc2cccc3ccccc23)n1 | > 300 | – | > 300 | –
8 | Cc1cccc(Cc2nc(SC3CCCCC3)nc(S)c2C)c1 | 176 | 12 | 14.6 | –
9 | Cc1c(O)nc(SC2CCCCC2)nc1Cc1ccc2ccccc2c1 | > 300 | > 2.4 | 125 | –
10 | Cc1c(Cc2cccc3ccccc23)nc(SC2CCCC2)[nH]c1=O | – | – | – | IC50 [4]: 45 µM
11 | Cc1c(O)nc(S)nc1COc1ccccc1 | > 300 | – | > 300 | –
12 | Oc1cc(Cc2cccc3ccccc23)nc(SC2CCCCCC2)n1 | > 300 | > 100 | 3 | –
13 | CCC(C)Sc1nc(O)c(C)c(Cc2cccc3ccccc23)n1 (stereo not drawn) | > 300 | > 300 | 1 | EC50 (C8166): > 100 µM; EC50 (H9): > 100 µM; EC50 (MT4 [5]): 6 µM; EC50 (MT4 [6]): > 100 µM
14 | Oc1cc(CSc2ccccc2)nc(SC2CCCCC2)n1 | > 300 | > 9.4 | 32 | –
15 | Cc1c(O)nc(SC2CCCCC2)nc1CCc1ccccc1 | > 300 | > 11 | 27 | –
16 | CCCc1cc(O)nc(SC(C)CC)n1 (stereo not drawn) | 246 | – | > 246 | –
17 | Oc1cc(CCc2ccccc2)nc(SC2CCCCC2)n1 | 133 | 1.9 | 68 | –
18 | Oc1cc(CSc2ccccc2)nc(S)n1 | > 300 | – | > 300 | –
19 | CCC(C)Sc1nc(COc2ccccc2)c(C)c(=O)[nH]1 (stereo not drawn) | – | – | – | IC50 [4]: > 100 µM
20 | Cc1ccnc2c1NC(=O)c1cccnc1N2C1CC1 [NEVIRAPINE] | > 300 | – | 0.25 | EC50 (C8166): > 100 µM; EC50 (H9): > 100 µM; EC50 (MT4 [5]): 0.31 µM; EC50 (MT4 [6]): > 100 µM
21 | Cc1c(O)nc(S)nc1Cc1cccc2ccccc12 | 145 | – | > 145 | –
22 | CCC(C)Sc1nc(O)cc(CSc2ccccc2)n1 (stereo not drawn) | 288 | 5.4 | 53 | –
23 | CCCc1cc(O)nc(SC2CCCCC2)n1 | 210 | – | > 210 | –
24 | Oc1cc(Cc2cccc3ccccc23)nc(SCc2ccccc2)n1 | > 300 | > 24 | 12.6 | –
25 | Cc1nc(SC2CCCCC2)nc(O)c1Cc1ccccc1 | > 300 | – | > 300 | –

Row | Compound | CC50 (MT4 [1]) [µM] | Ratio [2] | EC50 (MT4 [3]) [µM] | other results
26 | Oc1cc(Cc2ccc3ccccc3c2)nc(SC2CCCCC2)n1 | > 300 | > 128 | 1.7 | EC50 (C8166): > 100 µM; EC50 (H9): > 100 µM; EC50 (MT4 [5]): 20 µM; EC50 (MT4 [6]): > 100 µM; IC50 [4]: 33.1 µM
27 | COc1nc(SC2CCCCC2)nc(Cc2cccc(C)c2)c1C | > 300 | – | > 300 | –
28 | Oc1cc(CCc2ccccc2)nc(SC2CCCC2)n1 | 112 | 1.4 | 81.5 | –
29 | CCC(C)Sc1nc(O)c(C)c(Cc2cccc(C)c2)n1 (stereo not drawn) | 100 | 100 | – | –
30 | Cc1cccc(Cc2nc(SC3CCCC3)nc(O)c2C)c1 | > 300 | > 500 | – | –
31 | CCC(C)Sc1nc(O)c(C)c(Cc2ccc3ccccc3c2)n1 (stereo not drawn) | 80 | 47 | 1.7 | EC50 (C8166): > 100 µM; EC50 (H9): > 100 µM; EC50 (MT4 [5]): 17.8 µM; EC50 (MT4 [6]): > 100 µM
32 | Cc1c(O)nc(SC2CCCC2)nc1-c1ccccc1 | 175 | – | > 175 | –
33 | Oc1cc(COc2ccccc2)nc(SC2CCCC2)n1 | > 300 | > 2 | 148 | –
34 | Cc1c(O)nc(SC2CCCC2)nc1CSc1ccccc1 | > 300 | > 2 | 150 | –
35 | CCC(C)Sc1nc(O)c(C)c(CCc2ccccc2)n1 (stereo not drawn) | 105 | 6 | 18 | –
36 | Oc1cc(Cc2cccc3ccccc23)nc(SC2CCCCC2)n1 | > 300 | > 96 | 3.1 | –
37 | Oc1cc(COc2ccccc2)nc(SC2CCCCC2)n1 | > 300 | – | > 300 | –
38 | Cc1c(O)nc(SC2CCCC2)nc1COc1ccccc1 | > 300 | > 13 | 24 | –
39 | Cc1cccc(Cc2nc(SC3CCCCC3)n(C)c(=O)c2C)c1 | 44 | – | > 44 | –
40 | Oc1cc(CSc2ccccc2)nc(SC2CCCC2)n1 | 300 | 4.5 | 66 | –
41 | Oc1cc(COc2ccccc2)nc(S)n1 | > 300 | – | > 300 | –
42 | CCCC(C)Sc1nc(O)cc(Cc2cccc3ccccc23)n1 (stereo not drawn) | 158 | 34 | 4.6 | –
43 | Cc1nc(SC2CCCC2)nc(O)c1Cc1ccccc1 | > 300 | – | > 300 | –
44 | Oc1cc(Cc2cccc3ccccc23)nc(S)n1 | > 300 | – | > 300 | –
45 | Cc1c(O)nc(SC2CCCC2)nc1CCc1ccccc1 | > 300 | > 16 | 19 | –
46 | Oc1cc(Cc2ccc3ccccc3c2)nc(S)n1 | > 300 | – | > 300 | –
47 | CCC(C)Sc1nc(O)cc(Cc2cccc3ccccc23)n1 (stereo not drawn) | > 300 | > 909 | 0.33 | EC50 (C8166): > 100 µM; EC50 (H9): > 100 µM; EC50 (MT4 [5]): 2.1 µM; EC50 (MT4 [6]): > 100 µM; IC50 [4]: 8.1 µM
48 | Oc1cc(-c2ccccc2)nc(SC2CCCC2)n1 | > 300 | – | > 300 | –
49 | Cc1c(O)nc(SC2CCCC2)nc1Cc1ccc2ccccc2c1 | > 300 | > 20 | 15 | –
50 | CCC(C)Sc1nc(SC2CCCCC2)nc(Cc2cccc(C)c2)c1C (stereo not drawn) | > 300 | – | > 300 | –

Row | Compound | CC50 (MT4 [1]) [µM] | Ratio [2] | EC50 (MT4 [3]) [µM] | other results
51 | Oc1cc(Cc2cccc3ccccc23)nc(SC2CCCC2)n1 | > 300 | > 150 | 2 | EC50 (C8166): > 100 µM; EC50 (H9): > 100 µM; EC50 (MT4 [6]): > 100 µM; EC50 (MT4 [7]): > 100 µM
52 | Oc1cc(Cc2ccc3ccccc3c2)nc(SC2CCCC2)n1 | > 300 | > 8.1 | 3.7 | –
53 | Cc1cccc(Cc2nc(SC3CCCCC3)ncc2C)c1 | 128 | – | > 128 | –
54 | Cc1cn([C@H]2C[C@H](N=[N+]=[N-])[C@@H](CO)O2)c(=O)[nH]c1=O [ZIDOVUDINE] | > 80 | – | – | EC50 (C8166): 0.015 µM; EC50 (H9): > 20 µM; EIC50 (MT4 [8]): 0.003 µM; EIC50 (MT4 [9]): 0.013 µM
55 | CCC(C)Sc1nc(O)c(C)c(CSc2ccccc2)n1 (stereo not drawn) | 75 | 3.3 | 23 | –
56 | CCC(C)Sc1nc(O)c(C)c(-c2ccccc2)n1 (stereo not drawn) | 126 | – | > 126 | –
57 | Cc1cccc(Cc2nc(SC3CCCCC3)nc(N)c2C)c1 | > 200 | – | > 200 | –
58 | Cc1c(O)nc(S)nc1Cc1ccc2ccccc2c1 | 91 | – | > 91 | –
59 | Oc1cc(-c2ccccc2)nc(SC2CCCCC2)n1 | > 300 | – | > 300 | –
60 | Cc1cccc(Cc2nc(SC3CCCCC3)nc(Cl)c2C)c1 | 133 | – | > 133 | –
61 | CCC(C)Sc1nc(Cc2cccc3ccccc23)c(C)c(=O)[nH]1 (stereo not drawn) | – | – | – | IC50 [4]: 22.5 µM
62 | Cc1c(O)nc(S)nc1CCc1ccccc1 | > 300 | – | > 300 | –
63 | Cc1c(O)nc(SC2CCCCC2)nc1Cc1cccc2ccccc12 | > 300 | > 4.7 | 63 | –
64 | Cc1cccc(Cc2nc(SC3CCCCC3)nc(N/N=C(/N)S)c2C)c1 | 24 | – | > 24 | –
65 | CCC(C)Sc1nc(C)c(Cc2ccccc2)c(O)n1 (stereo not drawn) | > 300 | – | > 300 | –
66 | Cc1c(O)nc(SC2CCCCC2)nc1COc1ccccc1 | > 300 | > 14 | 22 | –
67 | Cc1c(O)nc(SC2CCCCC2)nc1CSc1ccccc1 | > 300 | > 2 | 150 | –
68 | Cc1cccc(Cc2nc(SC3CCCCC3)nc(O)c2C)c1 | > 300 | > 500 | – | EC50 (C8166): > 100 µM; EC50 (H9): > 100 µM; EC50 (MT4 [5]): > 100 µM; EC50 (MT4 [6]): > 100 µM; IC50 [4]: 0.9 µM
69 | CC(C)Sc1nc(O)cc(Cc2cccc3ccccc23)n1 | > 300 | > 300 | 1 | –
70 | CCC(C)Sc1nc(O)cc(CCc2ccccc2)n1 (stereo not drawn) | 180 | 1.4 | 125 | –
71 | CCC(C)Sc1nc(O)cc(Cc2ccc3ccccc3c2)n1 (stereo not drawn) | 40 | 14 | 2.8 | EC50 (C8166): > 100 µM; EC50 (H9): > 100 µM; EC50 (MT4 [5]): 4.1 µM; EC50 (MT4 [6]): > 100 µM; IC50 [4]: 7.4 µM
72 | CCC(C)Sc1nc(Cc2ccc3ccccc3c2)c(C)c(=O)[nH]1 (stereo not drawn) | – | – | – | IC50 [4]: 29.7 µM
73 | CCC(C)Sc1nc(O)cc(-c2ccccc2)n1 (stereo not drawn) | > 300 | – | > 300 | –
